Measurements as given in ChEMBL document CHEMBL5316292 (J Med Chem, 2023).
pIC50: −log10 of the molar value.

Assays:
[1] = biological target: Bromodomain-containing protein 3 (Homo sapiens, UniProt Q15059); assay: Binding affinity to human partial length BRD3 BD1 (P24 to E144 residues) expressed in bacterial expression system using H4K5acIC8acK12acK16ac-biotinylated peptide as substrate preincubated for 30 mins followed by substrate addition by AlphaScreen assay
Procedure, shortened: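 AlphaScreen. Biotinylated H4K5acK8acK12acK16ac peptide added at equal concentration to protein for 30 min. Donor and acceptor beads (25 µg/mL each) added, ≥1 h in the dark. Triplicate, curve-fitted, SEM.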

[2] = biological target: Bromodomain-containing protein 2 (Homo sapiens, UniProt P25440); assay: Induction of BRD2 degradation in human MDA-MB-231 cells incubated for 16 hrs by immunoblotting analysis; assay type: cell-based
Bromodomain-containing protein 2, sequence (P25440 whole entry): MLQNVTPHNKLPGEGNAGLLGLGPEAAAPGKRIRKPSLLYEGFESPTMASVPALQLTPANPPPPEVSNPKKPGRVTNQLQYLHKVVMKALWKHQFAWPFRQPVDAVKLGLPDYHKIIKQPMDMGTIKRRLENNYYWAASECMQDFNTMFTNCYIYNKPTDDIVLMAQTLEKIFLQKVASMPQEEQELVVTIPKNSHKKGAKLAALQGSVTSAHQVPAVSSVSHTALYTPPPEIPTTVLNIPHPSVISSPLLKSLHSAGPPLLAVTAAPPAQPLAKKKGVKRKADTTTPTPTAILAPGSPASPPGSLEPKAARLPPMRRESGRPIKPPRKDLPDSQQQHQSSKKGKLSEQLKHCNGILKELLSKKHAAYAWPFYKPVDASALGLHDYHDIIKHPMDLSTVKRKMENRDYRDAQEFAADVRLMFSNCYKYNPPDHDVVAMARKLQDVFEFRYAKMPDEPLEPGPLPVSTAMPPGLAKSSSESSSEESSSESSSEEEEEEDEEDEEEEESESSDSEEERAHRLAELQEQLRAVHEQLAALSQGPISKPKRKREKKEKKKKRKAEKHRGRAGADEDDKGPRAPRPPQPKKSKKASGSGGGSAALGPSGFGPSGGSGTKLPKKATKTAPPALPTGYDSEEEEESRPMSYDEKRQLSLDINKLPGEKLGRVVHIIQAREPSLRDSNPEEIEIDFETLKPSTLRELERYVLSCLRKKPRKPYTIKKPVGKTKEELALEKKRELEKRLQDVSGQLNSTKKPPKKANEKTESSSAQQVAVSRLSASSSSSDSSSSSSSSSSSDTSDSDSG
Procedure, shortened: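 MDA-MB-231 or PC-3 cells at 50% confluence in DMEM/10% FBS/pen-strep, treated 16 h with doses falling tenfold from 10 µM to 1 nM. RIPA lysates immunoblotted for BRD2, BRD3 and BRD4 with GAPDH as control. DC50 derived from band densitometry. SEM, n = 2.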

Bromodomain-containing protein 3, sequence (Q15059 whole entry, the tested form may be a part): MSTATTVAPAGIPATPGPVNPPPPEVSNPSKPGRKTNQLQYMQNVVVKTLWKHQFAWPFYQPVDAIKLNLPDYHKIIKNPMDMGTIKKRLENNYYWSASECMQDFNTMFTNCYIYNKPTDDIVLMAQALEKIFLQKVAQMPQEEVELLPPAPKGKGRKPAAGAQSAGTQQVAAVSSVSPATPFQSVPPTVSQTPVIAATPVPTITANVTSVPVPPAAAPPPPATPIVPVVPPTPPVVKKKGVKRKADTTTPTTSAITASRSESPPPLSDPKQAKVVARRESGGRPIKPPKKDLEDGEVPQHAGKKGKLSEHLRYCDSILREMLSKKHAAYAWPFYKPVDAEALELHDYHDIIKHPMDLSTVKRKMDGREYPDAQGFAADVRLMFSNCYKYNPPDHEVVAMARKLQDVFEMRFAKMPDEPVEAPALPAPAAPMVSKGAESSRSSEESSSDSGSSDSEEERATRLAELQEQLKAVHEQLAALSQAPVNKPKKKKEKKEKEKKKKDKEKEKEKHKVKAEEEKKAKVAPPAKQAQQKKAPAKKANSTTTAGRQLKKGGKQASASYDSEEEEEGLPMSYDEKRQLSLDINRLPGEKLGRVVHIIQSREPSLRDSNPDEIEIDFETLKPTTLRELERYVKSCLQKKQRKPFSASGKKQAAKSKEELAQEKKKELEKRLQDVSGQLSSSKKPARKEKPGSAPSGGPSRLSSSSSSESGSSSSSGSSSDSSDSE

Structure (SMILES): CC(=O)OC[C@]12CC[C@H]3[C@@H](C[C@H]4O[C@]45CC=CC(=O)[C@]35C)[C@]1(O)CC[C@@]2(O)[C@@](C)(O)[C@H]1CC(C)=C(C)C(=O)O1
- pIC50 [1]: 8.15
- DC50 [2]: > 10000 nM
